Laboratory results published in ChEMBL document CHEMBL1132592, “Synthesis of novel 2-benzothiopyran and 3-benzothiepin derivatives and their stimulatory effect on bone formation” (J Med Chem, 1999).

Legend:
[1] = biological target: T1, Alkaline phosphatase, tissue-nonspecific isozyme (Mus musculus) (UniProt P09242); experiment: Alkaline phosphatase stimulatory activity of 10E-5 M compound in culture of MC3T3-E1 in absence of BMP
T1 sequence (whole entry): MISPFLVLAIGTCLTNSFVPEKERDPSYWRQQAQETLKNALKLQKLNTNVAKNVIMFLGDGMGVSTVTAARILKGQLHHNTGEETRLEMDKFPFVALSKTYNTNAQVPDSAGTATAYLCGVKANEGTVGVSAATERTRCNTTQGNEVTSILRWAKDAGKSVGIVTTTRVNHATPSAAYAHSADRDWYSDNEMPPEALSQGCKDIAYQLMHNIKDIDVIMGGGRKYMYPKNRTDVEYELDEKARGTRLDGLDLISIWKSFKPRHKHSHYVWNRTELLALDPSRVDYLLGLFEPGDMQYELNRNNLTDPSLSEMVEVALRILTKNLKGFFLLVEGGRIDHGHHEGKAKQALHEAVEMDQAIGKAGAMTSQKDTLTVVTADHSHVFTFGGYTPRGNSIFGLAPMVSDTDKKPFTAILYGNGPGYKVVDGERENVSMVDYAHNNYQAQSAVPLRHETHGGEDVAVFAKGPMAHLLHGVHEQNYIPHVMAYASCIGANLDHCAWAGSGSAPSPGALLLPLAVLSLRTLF
How it was run: (§1)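 Mouse osteoblastic MC3T3-E1 cells, 3000 cells/well, grown 3 days in α-MEM with 10% FBS, then switched to α-MEM with 1% FBS plus compound, with or without recombinant Xenopus BMP-4/7 heterodimer (3 ng/mL), for 3 more days. ALP in lysate supernatant read as absorbance at 405 nm; mean ± SE, n = 6; Dunnett's test vs matching control.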

[2] = biological target: T1, Alkaline phosphatase, tissue-nonspecific isozyme (Mus musculus); experiment: Alkaline phosphatase stimulatory activity of 10E-5 M compound in culture of MC3T3-E1 in presence of 3 ng/mL of BMP; how it was run: as §1
[3] = biological target: T1, Alkaline phosphatase, tissue-nonspecific isozyme (Mus musculus); experiment: Alkaline phosphatase stimulatory activity of 10E-6 M compound in culture of MC3T3-E1 in absence of BMP; how it was run: as §1
[4] = biological target: T1, Alkaline phosphatase, tissue-nonspecific isozyme (Mus musculus); experiment: Alkaline phosphatase stimulatory activity of 10E-6 M compound in culture of MC3T3-E1 in presence of 3 ng/mL of BMP; how it was run: as §1
[5] = biological target: T2, Alkaline phosphatase, tissue-nonspecific isozyme (Rattus norvegicus) (UniProt P08289); experiment: Effect on alkaline phosphatase activity compared to control in culture of rat bone marrow stromal cells, 10E-5 M concentration; assay type: tissue-based
T2 sequence (whole entry): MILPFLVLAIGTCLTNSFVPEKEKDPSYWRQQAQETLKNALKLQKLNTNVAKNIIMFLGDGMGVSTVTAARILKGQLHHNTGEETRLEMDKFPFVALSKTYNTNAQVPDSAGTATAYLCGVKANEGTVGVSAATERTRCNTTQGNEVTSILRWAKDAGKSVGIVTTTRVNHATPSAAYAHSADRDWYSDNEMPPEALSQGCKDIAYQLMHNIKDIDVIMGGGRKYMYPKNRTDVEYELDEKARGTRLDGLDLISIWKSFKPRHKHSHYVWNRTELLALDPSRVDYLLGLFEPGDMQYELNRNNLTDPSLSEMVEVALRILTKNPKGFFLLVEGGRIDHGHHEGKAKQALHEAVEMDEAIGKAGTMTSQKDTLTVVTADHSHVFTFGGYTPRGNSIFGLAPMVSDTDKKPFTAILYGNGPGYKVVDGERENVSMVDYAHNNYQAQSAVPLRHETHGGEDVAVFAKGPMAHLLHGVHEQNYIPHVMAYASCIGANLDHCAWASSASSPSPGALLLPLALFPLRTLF
How it was run: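 Rat femoral marrow stromal cells subcultured at 4 × 10^4 cells/well in α-MEM with 15% FBS, ascorbate, 10 mM β-glycerophosphate and 10^-7 M dexamethasone. Compound added day 1 to day 10-14, medium refreshed every other day. Lysate ALP (Lowry method) given as fold of control; n = 5–10; Student's t-test.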

[6] = biological target: T2, Alkaline phosphatase, tissue-nonspecific isozyme (Rattus norvegicus); experiment: Effect of 10E-5 M compound on alkaline phosphatase activity in culture of rat bone marrow stromal cells; assay type: tissue-based
How it was run: (§2)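 Femoral marrow stromal cells from 7-week-old male Sprague-Dawley rats. Primary culture 1 week in α-MEM (10 mM HEPES pH 7.0, 15% FBS, 2 mM glutamine, 50 μg/mL ascorbate, 10 mM β-glycerophosphate, 10^-7 M dexamethasone), 37 °C, 5% CO2. Subcultured at 4 × 10^4 cells/well; compound (10 mM stock in EtOH-DMSO 1:1 or DMF) from day 1 to day 10-14, medium changed every other day. Lysate ALP (Lowry method) in nmol/min/well; mean ± SE, n = 5–10.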

[7] = biological target: T2, Alkaline phosphatase, tissue-nonspecific isozyme (Rattus norvegicus); experiment: Effect of 10E-6 M compound on alkaline phosphatase activity in culture of rat bone marrow stromal cells; how it was run: as §2
[8] = biological target: T2, Alkaline phosphatase, tissue-nonspecific isozyme (Rattus norvegicus); experiment: Effect of 10E-7 M compound on alkaline phosphatase activity in culture of rat bone marrow stromal cells; how it was run: as §2

## CCOP(=O)(Cc1ccc(NC(=O)[C@H]2Cc3cc4c(cc3C(=O)[C@H](C)S2)OCO4)cc1)OCC
[1]
  ALP activity: 0.195
[2]
  ALP activity: 0.284
[3]
  ALP activity: 0.154
[4]
  ALP activity: 0.191
[5]
  ALP activity: 5.5
[6]
  ALP activity: 1640
[7]
  ALP activity: 682
[8]
  ALP activity: 192
